Laboratory results taken from ChEMBL document CHEMBL4049428, “Exploring Derivatives of Quinazoline Alkaloid l-Vasicine as Cap Groups in the Design and Biological Mechanistic Evaluation of Novel Antitumor Histone Deacetylase Inhibitors” (J Med Chem, 2017).
Activity calls are given as the source filed them. No cut-off for these calls is given here.

What was measured:
Histone deacetylase 1 = Histone deacetylase 1 (Homo sapiens, UniProt Q13547); assay: Inhibition of HDAC 1 in human HeLa nuclear extract using HDAC substrate-3 measured after 60 mins by fluorometric analysis
Histone deacetylase 1, sequence (Q13547 whole entry): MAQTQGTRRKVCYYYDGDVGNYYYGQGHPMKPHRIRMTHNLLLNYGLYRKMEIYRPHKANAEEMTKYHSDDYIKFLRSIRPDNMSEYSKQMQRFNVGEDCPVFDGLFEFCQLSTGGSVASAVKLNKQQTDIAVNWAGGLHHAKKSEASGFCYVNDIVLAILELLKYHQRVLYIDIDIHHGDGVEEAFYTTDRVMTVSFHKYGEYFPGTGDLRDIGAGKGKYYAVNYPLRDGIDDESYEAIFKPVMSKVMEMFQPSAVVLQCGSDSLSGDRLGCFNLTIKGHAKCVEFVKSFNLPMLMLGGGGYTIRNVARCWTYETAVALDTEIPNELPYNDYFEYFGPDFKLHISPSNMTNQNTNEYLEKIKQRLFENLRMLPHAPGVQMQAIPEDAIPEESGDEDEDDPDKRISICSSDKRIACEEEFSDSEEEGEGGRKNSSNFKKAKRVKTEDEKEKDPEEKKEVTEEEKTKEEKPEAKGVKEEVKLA

Histone deacetylase 9 = Histone deacetylase 9 (Homo sapiens, UniProt Q9UKV0); assay: Inhibition of HDAC 9 in human HeLa nuclear extract using fluorogenic HDAC class 2A substrate measured after 60 mins by fluorometric analysis
Histone deacetylase 9, sequence (Q9UKV0 whole entry): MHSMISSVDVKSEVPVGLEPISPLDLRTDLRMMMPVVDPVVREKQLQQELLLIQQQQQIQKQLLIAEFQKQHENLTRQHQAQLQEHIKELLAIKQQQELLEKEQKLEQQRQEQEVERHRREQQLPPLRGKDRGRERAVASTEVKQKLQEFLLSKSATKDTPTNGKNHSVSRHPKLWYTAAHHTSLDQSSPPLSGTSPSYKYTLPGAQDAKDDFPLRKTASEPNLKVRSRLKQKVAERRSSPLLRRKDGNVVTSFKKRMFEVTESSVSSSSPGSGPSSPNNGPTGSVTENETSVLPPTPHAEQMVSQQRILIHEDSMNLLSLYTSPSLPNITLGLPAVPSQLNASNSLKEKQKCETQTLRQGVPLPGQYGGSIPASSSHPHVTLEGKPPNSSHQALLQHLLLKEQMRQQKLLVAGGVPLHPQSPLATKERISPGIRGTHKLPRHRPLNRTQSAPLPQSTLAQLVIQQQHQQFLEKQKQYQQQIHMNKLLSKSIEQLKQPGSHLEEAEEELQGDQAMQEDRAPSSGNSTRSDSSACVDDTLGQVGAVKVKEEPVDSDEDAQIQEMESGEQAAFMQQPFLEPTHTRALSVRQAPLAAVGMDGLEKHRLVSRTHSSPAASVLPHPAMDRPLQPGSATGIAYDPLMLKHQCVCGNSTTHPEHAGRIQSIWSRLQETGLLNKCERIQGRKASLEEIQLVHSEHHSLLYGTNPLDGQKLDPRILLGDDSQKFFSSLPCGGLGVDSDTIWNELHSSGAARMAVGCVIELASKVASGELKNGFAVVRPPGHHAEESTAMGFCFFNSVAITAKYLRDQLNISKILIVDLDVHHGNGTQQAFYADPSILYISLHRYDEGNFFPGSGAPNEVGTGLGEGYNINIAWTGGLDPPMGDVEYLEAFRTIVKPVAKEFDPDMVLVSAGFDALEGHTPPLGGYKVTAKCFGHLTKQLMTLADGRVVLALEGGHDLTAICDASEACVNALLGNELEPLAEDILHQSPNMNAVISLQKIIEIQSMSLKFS

THP-1 = assay: Cytotoxicity against human THP1 cells assessed as growth inhibition at 10 uM after 48 hrs by MTT assay; format: functional; conditions: THP-1, 48 h, read-out: GI
Procedure, shortened: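 MTT assay, 48 h exposure; adherent lines seeded 12 h and suspension lines 4 h before compound. Media: RPMI-1640/10% FCS (THP-1, HL-60, Colo-205, Caco-2, A549), DMEM/10% FCS (A549, MIAPaCa-2, MCF-7). MTT 4 h, formazan dissolved in DMSO, absorbance 570 nm. Mean ± S.D of three experiments in triplicate; SAHA 5 µM reference.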

A549 = assay: Cytotoxicity against human A549 cells assessed as growth inhibition after 48 hrs by MTT assay; format: functional, cell-based; conditions: A549, 48 h
Homo sapiens = species on record: Homo sapiens; assay: Inhibition of HDAC in human MOLT4 cells assessed as increase in acetylated H4K5 levels after 48 hrs by Western blot analysis; format: cell-based
Procedure, shortened: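 Cells seeded 2-4 h, treated 48 h with graded compound concentrations (SAHA control); histones acid-extracted (HEPES pH 9 buffer, 0.2 N HCl, 1 h on ice), Bradford-normalised, resolved on 18% SDS gels, blotted to PVDF, probed for acetyl-H3K18 and acetyl-H4K5 with H3 and β-actin loading controls; ECL detection.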

[1] = Cytotoxicity against human FR2 cells assessed as growth inhibition after 48 hrs by MTT assay; format: ADME, cell-based; conditions: FR2, 48 h
MCF-10A = assay: Cytotoxicity against human MCF10A cells assessed as growth inhibition after 48 hrs by MTT assay; format: ADME, cell-based
HL-60 [2] = assay: Induction of mitochondrial membrane potential loss in human HL60 cells at 5 uM measured after 48 hrs by Rh123 dye-based flow cytometric analysis (reference value: 5.6%); format: functional
Procedure, shortened: (§1)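 Cells seeded in 6-well plates 2-4 h, then 48 h with compound; Rh-123 1 µM added for the final half hour; cells centrifuged, washed twice in PBS, resuspended in PBS, and Ψm loss quantified by flow cytometry as percentage of cells.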

MOLT-4 [3] = assay: Induction of mitochondrial membrane potential loss in human MOLT4 cells assessed as intact mitochondrial membrane potential at 0.125 uM measured after 48 hrs by Rh123 dye-based flow cytometric analysis (reference value: 90.4%); format: functional; procedure, shortened: as §1
MOLT-4 [4] = assay: Induction of mitochondrial membrane potential loss in human MOLT4 cells at 10 uM measured after 48 hrs by Rh123 dye-based flow cytometric analysis (reference value: 9.6%); format: functional; procedure, shortened: as §1
HL-60 [5] = assay: Induction of reactive oxygen species in human HL60 cells at 0.125 uM measured after 48 hrs by H2DCFDA dye-based flow cytometric analysis (reference value: 0.4%); format: functional
HL-60 [6] = assay: Induction of reactive oxygen species in human HL60 cells at 10 uM measured after 48 hrs by H2DCFDA dye-based flow cytometric analysis (reference value: 0.4%); format: functional
HL-60 [7] = assay: Induction of autophagy in human HL60 cells assessed as acidic vacuole formation in cytoplasm at 10 uM after 48 hrs by acridine orange dye-based fluorescent microscopic analysis; format: functional, cell-based
Procedure, shortened: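 Cells treated 48 h with a range of compound concentrations, SAHA 1.0 µM as positive control; acridine orange 1 µg/ml added 15 min before end at 37°C; cells washed in PBS and acidic vacuoles viewed by fluorescence microscopy.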

O=C(CCCCCCC(=O)Nc1ccccc1CN1CC[C@H](O)C1)NO
IC50 (Histone deacetylase 1): 415 nM
IC50 (Histone deacetylase 9): > 10 µM
inhibition of growth at 10 µM (THP-1): 94%
IC50 (A549): 7 µM
inhibition (Homo sapiens): Dose-dependent effect
IC50 [1]: 23 µM
IC50 (MCF-10A): 37 µM
Activity (HL-60 [2]): 12.1%
Activity (MOLT-4 [3]): 97.6%
Activity (MOLT-4 [4]): 67.5%
Activity (HL-60 [5]): 1%
Activity (HL-60 [6]): 0.1%
Activity (HL-60 [7]): Active
